Data from PubChem BioAssay AID602146 (NMMLSC, 2011).

System: SCC-12F cells, EGF-induced EGFR degradation, Western blot
Test: EGFR lysosomal turnover delay in cells – SCC-12F cells, Western blot, mechanism study for Ras-related GTPase inhibitor project (AID 602146)
Settings: at 100 µM, stronger effect = higher value; for EGFR remaining fraction at 60 min: measured here: 60 min time point
Outline: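 also added = EGF stimulation at 20 nM after compound pretreatment | times = 2 h pretreatment, 0–2 h EGF exposure | measured by = EGFR Western blot | read-out = EGFR fraction versus time zero, compared with DMSO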

Row | Structure (SMILES) | EGFR remaining fraction at 120 min | EGFR remaining fraction at 60 min
1 | COc1cccc(C(=O)NC(=S)Nc2sc3c(c2C(=O)O)CC(C)(C)OC3)c1 | 1.24 | 0.651
2 | CC1(C)Cc2c(sc(NC(=S)NC(=O)c3ccc(Br)cc3)c2C(=O)O)CO1 | 0.643 | 0.696
3 | CC1(C)Cc2c(sc(NC(=S)NC(=O)c3ccc(F)cc3)c2C(=O)O)CO1 | 0.241 | 0.561
